PMI act satM6P: increases human PMI activity with near-saturating mannose 6-phosphate; coupled PMI enzyme assay, resazurin fluorescence, 20 min; active compounds read high; 1 = untreated enzyme, 0 = substrate-free blank; activation factor at 20 µM; actives 0.34% (n = 190,000); AID 1216;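 active = activation factor of 2 or more at 20 µM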
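Test system: Human PMI in coupled enzyme assay | Input: 15 ng/mL PMI | Medium: HEPES-buffered pH 7.4 with magnesium and detergent | Compound: One concentration, 20 µM, in 1% DMSO | Incubation: Enzyme reaction with compound 20 min at room temperature | Detection: Diaphorase-driven resazurin-to-resorufin fluorescence, excitation 544, emission 590 nm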
FLuc stim CS: firefly luciferase counter-screen for stimulation assays; ATPlite luciferase biochemical, luminescence, 10 min; 0 = ATP-free wells, 1 = DMSO control; AID 1027; 200,000 tested, under 10 active; activation factor at 10 µM;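 active = luciferase activation factor, scaled between plate controls, of at least 2 with compound at 10 µM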
Target sequence (P08659 whole entry, looked up): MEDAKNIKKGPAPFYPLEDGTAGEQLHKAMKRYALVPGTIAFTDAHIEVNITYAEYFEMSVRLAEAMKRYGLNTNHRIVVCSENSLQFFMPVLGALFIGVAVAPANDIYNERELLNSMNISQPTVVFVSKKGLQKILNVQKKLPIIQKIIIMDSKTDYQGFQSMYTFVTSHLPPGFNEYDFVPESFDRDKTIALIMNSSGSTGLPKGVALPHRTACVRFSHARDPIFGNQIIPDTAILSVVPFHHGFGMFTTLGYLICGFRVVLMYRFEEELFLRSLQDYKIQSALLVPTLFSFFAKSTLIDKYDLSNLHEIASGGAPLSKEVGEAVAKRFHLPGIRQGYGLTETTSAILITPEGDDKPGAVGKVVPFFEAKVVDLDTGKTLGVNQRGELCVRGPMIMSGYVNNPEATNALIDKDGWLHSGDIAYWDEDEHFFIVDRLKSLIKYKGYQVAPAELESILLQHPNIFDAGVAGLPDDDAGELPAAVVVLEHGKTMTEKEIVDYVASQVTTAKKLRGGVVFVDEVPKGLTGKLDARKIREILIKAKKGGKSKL
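Material: Luciferase/luciferin reagent mix | Doses: Test compounds dosed from 2 mM stocks in 100% DMSO | Timing: 10 min incubation after luciferase reagent addition, room temperature | Measured by: Luminescence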
Diaph act CS: counter-screen for diaphorase-based assays: diaphorase activators and chemical reducers. activation factor at 20 µM. actives 0.005% (n = 190,000). Diaphorase/resazurin coupled assay, resorufin fluorescence, 16 min; active compounds read high; 1 = vehicle wells, 0 = NADH-free wells;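 active = diaphorase activity raised at least twofold by the compound at 20 µM; inactive = activation factor below 2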
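Material: Clostridium kluyveri diaphorase, purified enzyme; Quantity: enzyme 0.07 U/mL final; Medium: HEPES pH 7.4 buffer with MgCl2 and Tween 20; Dosing: single compound dose of 20 µM, 1% DMSO final; Schedule: 16 min reaction at room temperature; Measured by: red resorufin fluorescence at 544/590 nm excitation/emission.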
FLuc inhib CS: counter-screen for luciferase assay inhibitors: firefly luciferase inhibition | inhibition, % at 10 µM | actives 1.5% (n = 200,000) | ATPLite firefly luciferase biochemical luminescence, 10 min;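 active = inhibition above about 50% when tested at 10 µM, limit read from the data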
PMI act: phosphomannose isomerase (human) activation; actives 0.005% (n = 190,000); activation factor at 20 µM; AID 1214; purified human PMI, coupled resazurin fluorescence, 20 min; active compounds read high; 1 = vehicle control, 0 substrate-free wells; P34949;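 active = activation factor of 2 or more at 20 µM, relative to plate controls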
Diaphorase inh: counter-screen for diaphorase-based assays: diaphorase inhibitors and chemical oxidizers | inhibition, % at 20 µM | AID 1217 | actives 0.69% (n = 190,000) | diaphorase resazurin-to-resorufin fluorescence, NADH, 16 min; bacterial (C. kluyveri) enzyme, not human;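 active = primary screen inhibition at 20 µM above a set limit, cut at about 50% in these data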;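 also: plate controls were DMSO with full reaction for no effect and wells lacking NADH for full effect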
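Assay system – diaphorase enzyme from Clostridium kluyveri · Amount – diaphorase 0.14 U/mL (working solution) · Times – reaction incubation of 16 min at room temperature · Controls – No-NADH positive control and DMSO neutral control · Signal – resorufin fluorescence 544/590 nm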
An asterisk follows results filed as active; · = not tested or not shown. Sampled rows, rich in hits. Any-hit rate of the full collection: about 2.5%.

SMILES	PMI act satM6P	FLuc stim CS	Diaph act CS	FLuc inhib CS	PMI act	Diaphorase inh
COc1ccc(C2CC(=O)N3CN(c4ccc(C)c(Cl)c4)CSC3=C2C#N)cc1 (configuration not stated)	0.8	1.1	0.5	-6	1	50*
Cc1ccsc1/C=N/Nc1nc2ccccc2[nH]1	1.1	0.3	1	74*	1.1	4
Cc1nn(CCc2nn[nH]n2)c2nc(-c3ccc(C4CCCCC4)cc3)cc(C(F)(F)F)c12	1	1	0.8	3	1.1	22
COc1ccc(N2CCN(C(=O)c3cccn4c(=O)c5ccccc5nc34)CC2)cc1	1	1	1	-3	1.1	1
O=[N+]([O-])c1cc(Cl)ccc1-c1nc(-c2ccccc2)no1	0.9	0.3	0.8	67*	0.8	18
Cc1ccc(C(=O)/C=C/Nc2ccc([N+](=O)[O-])cc2Br)cc1	1.1	0.6	1.1	39	1.1	-12
Cc1nn(C)cc1/C=C/C(=O)c1ccc(O)cc1	1	0.4	0.9	57*	0.9	10
Cc1nc2cc(F)ccc2n1C1CCN(S(=O)(=O)c2ccccc2)CC1	1	1	1	-2	1	0
Cc1nc2ccccc2c2c(N)c3ccccc3n12	0.9	1	0.8	-3	0.8	20
CN(C)C(=O)c1cn(-c2ccccc2)nc1-c1cc2ccccc2o1	2.5*	1	0.8	3	1.6	21
Cc1nc(SCCC(C)C)c([N+](=O)[O-])[nH]1	1.6	1	1	-3	1.6	3
CCN(C(=O)COc1ccc(C)nc1[N+](=O)[O-])C1CCS(=O)(=O)C1 (configuration not stated)	0.9	1.1	0.8	-7	1	16
O=c1cc(-c2cccs2)oc2ccc(Cl)cc12	0.9	0.8	0.9	24	0.9	12
O=C1N=C(c2ccccc2)S/C1=C\c1cccs1	1.7	0.7	0.7	26	1.4	27
COc1cccc2c1NC(C(=O)O)C1CC=CC21 (configuration not stated)	1.4	0.9	0.1	5	1.2	93*
Nc1nc(-c2ccccn2)nc(N)c1Cc1c(F)cccc1Cl	1	0.6	1	36	1	-4
CCC(C)NS(=O)(=O)c1ccc(NC(=O)c2cccs2)cc1 (configuration not stated)	1	1.1	0.9	-8	1	14
CC1(C)Cc2ccccc2C2CC(O)C(=O)N21 (configuration not stated)	2*	1	1.1	-4	1.4	-10
NC(=S)Nc1nc2ccccc2s1	1.2	0.9	1	8	1	-4
CC(=O)Nc1sc2c(c1C#N)CCC(C)C2 (configuration not stated)	0.9	1	0.9	2	0.9	8
O=C(N/N=C/c1ccccn1)c1ccc(NC(=O)c2cccc([N+](=O)[O-])c2)cc1	1.3	1	1.1	1	1.6	-15
O=C1/C(=C/c2cccc([N+](=O)[O-])c2)CCc2ccccc21	0.8	0.8	0.9	19	0.9	7
Clc1ccc(CSc2ccc(-c3ccco3)nn2)cc1	1.2	0.8	1	18	1.1	4
C/C(=N\NC(=O)c1cc(-c2ccco2)nc2ccccc12)c1cccnc1	1.1	0.5	1	53*	1.3	2
CCOC(=O)c1c(C)[nH]c(C2=NNC(=NC3CC3)SC2)c1C	0.8	0.3	0.9	71*	0.8	8
SMILES	PMI act satM6P	FLuc stim CS	Diaph act CS	FLuc inhib CS	PMI act	Diaphorase inh
COc1cccc(C(=O)Nc2ccc(C3CC3(Cl)Cl)cc2)c1 (configuration not stated)	0.8	0.4	0.8	58*	0.8	19
CCOC(=O)c1sc2nc(N3CCCC3)c3c(c2c1N)CC(C)(C)OC3	0.9	1	0.8	-2	1.1	15
C=CCn1c(=O)c2ccccc2n2c(SCC(=O)/C(C#N)=C(\C)N)nnc12	1	1	0.9	-4	1	8
Cc1cc2cc(C(c3nnnn3Cc3ccco3)N3CCc4ccccc4C3)c(=O)[nH]c2cc1C (configuration not stated)	1.1	1	0.4	-3	0.8	59*
C=CCn1c(C)cc(C(=O)Cn2nc(C(=O)O)c3ccccc3c2=O)c1C	0.9	0.1	0.8	92*	1	22
Clc1ccccc1-c1nc(-c2cccnc2)no1	1	0.3	0.9	74*	1	8
O=C(c1cnn(-c2ccccc2)c1)c1ccccc1O	0.9	0.6	0.9	39	0.8	14
Cc1ccnc(NC(=O)C(C)n2cc([N+](=O)[O-])cn2)c1 (configuration not stated)	1.1	1	1.2	0	1.2	-19
CN(C)c1ccc(/C=C/c2ccc3ccccc3[n+]2C)cc1	1	0.7	1.1	32	0.7	-6
CC1CCCCC1NC(=O)/C(C#N)=C/c1ccc(OCC(N)=O)cc1 (configuration not stated)	1	1	0.8	-4	1	15
Nc1ccc(-c2nc3ccc(N)cc3o2)cc1	0.8	0.1	0.9	87*	1	11
Cc1cc(-c2n[nH]c(=S)n2/N=C/C(Cl)=C/c2ccccc2)n[nH]1	0.8	1	0.5	-4	0.7	51*
CC(=O)CSc1nnc(-c2ccc3c(c2)OCO3)o1	1.1	0.3	1.1	67*	1.2	-6
CCOc1ccc(-c2nc3ccccc3c(=O)o2)cc1	1	0.3	1	68*	1	-1
Cc1nc2ccc(-c3nc4ccccc4o3)cc2[nH]1	0.9	0.4	0.9	63*	0.9	13
C/C(=N\Nc1cccc2cccnc12)c1ccc[nH]1	0.9	0.1	0.9	86*	1	13
Cc1cc(-c2n[nH]c(=S)o2)c(C)n1-c1ccccc1	0.9	0.3	0.9	67*	0.9	14
COc1ccc(-c2cc(=O)c3cc(OC)ccc3o2)cc1	1.1	0.2	1	78*	1.1	4
COc1ccc2oc(=Nc3ccccc3)c(-c3nc4ccccc4[nH]3)cc2c1	0.9	0.4	0.9	61*	0.8	8
COc1ccccc1/C=N/Nc1nncc2ccccc12	1	0.5	1.1	48	1	-8
CCOc1ccc(C(=O)N/N=C/c2ccccc2[N+](=O)[O-])cc1	1	0.1	0.9	89*	1	13
COc1ccc(-c2csc(N3N=C(C)C(C)C3=O)n2)cc1 (configuration not stated)	1	0.4	1	61*	1.1	-2
COc1ccccc1-c1nc(-c2ccccn2)no1	1	0.1	0.9	88*	1	6
CC(C1CCN(Cc2cn(C)nc2-c2cccc(Cl)c2)CC1)N1CCOCC1 (configuration not stated)	0.9	1.1	1	-8	0.9	-2
CN(CCC#N)C(=O)COC(=O)c1ccc(CNS(=O)(=O)c2ccc(F)c(Cl)c2)cc1	1	1	1	-1	0.9	2
